Assay results as given in ChEMBL document CHEMBL5653630, “Activation of the p53-MDM4 regulatory axis defines the anti-tumour response to PRMT5 inhibition through its role in regulating cellular splicing” (Sci Rep, 2018).

How the values were obtained:
RL = experiment: Antiproliferative activity against human RL cells assessed as cell growth inhibition incubated for 6 days by celltiter-glo assay; assay type: functional; settings: 144 h, time 6 day
Method in brief: (§1)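 Cells seeded in 384-well plates at an optimized density and held 24 h. Day 0: treated in duplicate with a 20-point two-fold series (top dose ≤29 μM, ≤0.15% DMSO) and incubated 6 days. CellTiter-Glo luminescence read at Day 0 and Day 6. Four-parameter fit. gIC50 = midpoint of the growth window between DMSO and T0. Curves required ≥1.5 population doublings.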

MDA-MB-231 = experiment: Antiproliferative activity against human MDA-MB-231 cells assessed as cell growth inhibition incubated for 6 days by celltiter-glo assay; assay type: functional; settings: MDA-MB-231, 144 h, time 6 day; method in brief: as §1
JM1 = experiment: Antiproliferative activity against human JM1 cells assessed as cell growth inhibition incubated for 6 days by celltiter-glo assay; assay type: functional; settings: JM1, 144 h, time 6 day; method in brief: as §1
HCC1143 = experiment: Antiproliferative activity against human HCC1143 cells assessed as cell growth inhibition viability incubated for 6 days by celltiter-glo assay; assay type: functional; settings: HCC1143, 144 h, time 6 day
Method in brief: (§2)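 Cells were seeded in 384-well plates and incubated 24 h, then treated in duplicate with a 20-point, 2-fold dilution series (top dose ≤29 μM, ≤0.15% DMSO) for 6 days. CellTiter-Glo luminescence was read on day 0 and day 6. A 4-parameter fit was used, and curves needed at least 1.5 population doublings. gIC50 is the midpoint of the growth window between DMSO and T0.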

SU-DHL-6 = experiment: Antiproliferative activity against human SU-DHL-6 cells assessed as cell growth inhibition incubated for 6 days by celltiter-glo assay; assay type: functional; settings: SU-DHL-6, 144 h, time 6 day; method in brief: as §1
HCC70 = experiment: Antiproliferative activity against human HCC70 cells assessed as cell growth inhibition incubated for 6 days by celltiter-glo assay; assay type: functional; settings: HCC70, 144 h, time 6 day; method in brief: as §2
SU-DHL-16 = experiment: Antiproliferative activity against human SU-DHL-16 cells assessed as cell growth inhibition incubated for 6 days by celltiter-glo assay; assay type: functional; settings: SU-DHL-16, 144 h, time 6 day; method in brief: as §1
SU-DHL-5 = experiment: Antiproliferative activity against human SU-DHL-5 cells assessed as cell growth inhibition incubated for 6 days by celltiter-glo assay; assay type: functional; settings: SU-DHL-5, 144 h, time 6 day; method in brief: as §1
Maver1 = experiment: Antiproliferative activity against human MAVER-1 cells assessed as cell growth inhibition incubated for 6 days by celltiter-glo assay; assay type: functional; settings: Maver1, 144 h, time 6 day; method in brief: as §1
[1] = Antiproliferative activity against human PER-403 cells assessed as cell growth inhibition incubated for 6 days by celltiter-glo assay; assay type: functional; settings: PER-403, 144 h, time 6 day; method in brief: as §1
WSU-NHL = experiment: Antiproliferative activity against human WSU-NHL cells assessed as cell growth inhibition incubated for 6 days by celltiter-glo assay; assay type: functional; settings: 144 h, time 6 day; method in brief: as §1
NU-DHL-1 = experiment: Antiproliferative activity against human NU-DHL-1 cells assessed as cell growth inhibition incubated for 6 days by celltiter-glo assay; assay type: functional; settings: NU-DHL-1, 144 h, time 6 day; method in brief: as §1
5637 = experiment: Antiproliferative activity against human 5637 cells assessed as cell growth inhibition incubated for 6 days by celltiter-glo assay; assay type: functional; settings: Homo sapiens, 5637, 144 h; time 6 day
Method in brief: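 Cells seeded in 384-well plates and held 24 h, then treated in duplicate with a 20-point two-fold dilution series (≤29 μM top dose, ≤0.15% DMSO) for 6 days. CellTiter-Glo luminescence read on Day 0 and Day 6. 4-parameter fit; curves QC'd for population doubling ≥1.5. gIC50 = concentration at the midpoint between the DMSO and T0 values.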

LP-1 = experiment: Antiproliferative activity against human LP-1 cells assessed as cell growth inhibition incubated for 6 days by celltiter-glo assay; assay type: functional; settings: LP-1, 144 h, time 6 day; method in brief: as §1
HT-1376 = experiment: Antiproliferative activity against human HT-1376 cells assessed as cell growth inhibition incubated for 6 days by celltiter-glo assay; assay type: functional; settings: HT-1376, 144 h, time 6 day; method in brief: as §2
U-87 MG = experiment: Antiproliferative activity against human U-87 MG cells assessed as cell growth inhibition incubated for 6 days by celltiter-glo assay; assay type: functional, U-87MG ATCC; settings: 144 h, time 6 day; method in brief: as §1
[2] = Antiproliferative activity against human MINO cells assessed as cell growth inhibition incubated for 6 days by celltiter-glo assay; assay type: functional; settings: 144 h, time 6 day; method in brief: as §1
ZR-75-1 = experiment: Antiproliferative activity against human ZR-75-1 cells assessed as cell growth inhibition incubated for 6 days by celltiter-glo assay; assay type: functional; settings: ZR-75-1, 144 h, time 6 day; method in brief: as §1
SU-DHL10 = experiment: Antiproliferative activity against human SU-DHL-10 cells assessed as cell growth inhibition incubated for 6 days by celltiter-glo assay; assay type: functional; settings: SU-DHL10, 144 h, time 6 day; method in brief: as §1
SK-BR-3 = experiment: Antiproliferative activity against human SK-BR-3 cells assessed as cell growth inhibition incubated for 6 days by celltiter-glo assay; assay type: functional; settings: SK-BR-3, 144 h, time 6 day; method in brief: as §1
U2932 = experiment: Antiproliferative activity against human U2932 cells assessed as cell growth inhibition incubated for 6 days by celltiter-glo assay; assay type: functional; settings: U2932, 144 h, time 6 day; method in brief: as §1
J82 = experiment: Antiproliferative activity against human J82 cells assessed as cell growth inhibition incubated for 6 days by celltiter-glo assay; assay type: functional; settings: J82, 144 h, time 6 day; method in brief: as §1
SF-295 = experiment: Antiproliferative activity against human SF-295 cells assessed as cell growth inhibition incubated for 6 days by celltiter-glo assay; assay type: functional; settings: SF-295, 144 h, time 6 day; method in brief: as §1
NCI-H526 = experiment: Antiproliferative activity against human NCI-H526 cells assessed as cell growth inhibition incubated for 6 days by celltiter-glo assay; assay type: functional; settings: NCI-H526, 144 h, time 6 day; method in brief: as §1
SF-539 = experiment: Antiproliferative activity against human SF-539 cells assessed as cell growth inhibition incubated for 6 days by celltiter-glo assay; assay type: functional; settings: SF-539, 144 h, time 6 day; method in brief: as §1
MDA-MB-468 = experiment: Antiproliferative activity against human MDA-MB-468 cells assessed as cell growth inhibition incubated for 6 days by celltiter-glo assay; assay type: functional; settings: MDA-MB-468, 144 h, time 6 day; method in brief: as §1
T-24 = experiment: Antiproliferative activity against human T24 cells assessed as cell growth inhibition incubated for 6 days by celltiter-glo assay; assay type: functional; settings: T-24, 144 h, time 6 day; method in brief: as §1
JeKo-1 = experiment: Antiproliferative activity against human JeKo-1 cells assessed as cell growth inhibition incubated for 6 days by celltiter-glo assay; assay type: functional; settings: JeKo-1, 144 h, time 6 day; method in brief: as §1
HCC1806 = experiment: Antiproliferative activity against human HCC1806 cells assessed as cell growth inhibition incubated for 6 days by celltiter-glo assay; assay type: functional; settings: HCC1806, 144 h, time 6 day; method in brief: as §2
Rec1 = experiment: Antiproliferative activity against human REC1 cells assessed as cell growth inhibition incubated for 6 days by celltiter-glo assay; assay type: functional; settings: Rec1, 144 h, time 6 day; method in brief: as §1
[3] = Antiproliferative activity against human PER-624 cells assessed as cell growth inhibition incubated for 6 days by celltiter-glo assay; assay type: functional; settings: PER-624, 144 h, time 6 day; method in brief: as §1
JVM-2 = experiment: Antiproliferative activity against human JVM-2 cells assessed as cell growth inhibition incubated for 6 days by celltiter-glo assay; assay type: functional; settings: JVM-2, 144 h, time 6 day; method in brief: as §1
MDA-MB-453 = experiment: Antiproliferative activity against human MDA-MB-453 cells assessed as cell growth inhibition incubated for 6 days by celltiter-glo assay; assay type: functional; settings: MDA-MB-453, 144 h, time 6 day; method in brief: as §1

GI50 (MDA-MB-231) [µM]	GI50 (HCC1143) [µM]	GI50 (SU-DHL-6) [µM]	GI50 (SU-DHL-16) [µM]	GI50 (SU-DHL-5) [µM]	GI50 (HT-1376) [µM]	GI50 (U-87 MG) [µM]	GI50 (SU-DHL10) [µM]	GI50 (SK-BR-3) [µM]	SMILES	GI50 (RL) [µM]	GI50 (JM1) [µM]	GI50 (HCC70) [µM]	GI50 (Maver1) [µM]	GI50 [1] [µM]	GI50 (WSU-NHL) [µM]	GI50 (NU-DHL-1) [µM]	GI50 5637 [µM]	GI50 (LP-1) [µM]	GI50 [2] [µM]	GI50 (ZR-75-1) [µM]	further results
0.544	0.246	0.004	0.099	0.028	17.6	0.04	0.054	0.073	CC(=O)N1CCC(Nc2cc(C(=O)NC[C@H](O)CN3CCc4ccccc4C3)ncn2)CC1 [PEMRAMETOSTAT]	0.014	0.079	0.13	0.085	0.038	0.008	0.333	0.069	1.95	0.13	11	GI50 (U2932): 0.053 µM; GI50 (J82): 29.3 µM; GI50 (SF-295): 24.7 µM; GI50 (NCI-H526): 0.275 µM; GI50 (SF-539): 0.061 µM; GI50 (MDA-MB-468): 0.057 µM; GI50 (T-24): 0.765 µM; GI50 (JeKo-1): 5.4 µM; GI50 (HCC1806): 0.098 µM; GI50 (Rec1): 2.11 µM; GI50 [3]: 0.524 µM; GI50 (JVM-2): 0.009 µM; GI50 (MDA-MB-453): 0.029 µM
2.93	0.509	0.013	0.124	0.132	13.1	0.127	0.495	0.131	O=C(NC[C@H](O)CN1CCc2ccccc2C1)c1ccnc(NC2CCC2)c1	1.43	0.076	0.522	0.133	0.029	0.076	0.101	0.143	0.975	0.536	2.62	GI50 (U2932): 0.336 µM; GI50 (J82): 20.9 µM; GI50 (SF-295): 9.84 µM; GI50 (NCI-H526): 0.138 µM; GI50 (SF-539): 0.075 µM; GI50 (MDA-MB-468): 0.585 µM; GI50 (T-24): 0.65 µM; GI50 (JeKo-1): 6.19 µM; GI50 (HCC1806): 0.261 µM; GI50 (Rec1): 1.99 µM; GI50 [3]: 0.526 µM; GI50 (JVM-2): 0.172 µM; GI50 (MDA-MB-453): 0.343 µM
